Measured values collected from several papers.
Target: Dual specificity mitogen-activated protein kinase kinase 2 (MAP2K2, Homo sapiens, UniProt P36507)

CCOC(=O)c1cc2cc(-c3cc(C(=O)NCc4ccc(C(=O)O)cc4)nn3C)ccc2[nH]1  remaining binding (cell-free assay; competition with immobilised ligand; 0.1 µM): 83%
CCN1CCN(Cc2ccc(C(=O)Nc3ccc(C)c(Oc4ccc5c(c4)CC(=O)N5)c3)cc2C(F)(F)F)CC1  remaining binding (binding; competition with immobilised ligand; 1 µM): 100%
O=C(Nc1cccnn1)N1CC(C/C=C/c2cncc(Oc3ccc(C(F)(F)F)cn3)n2)C1  remaining binding (cell-free assay; competition with immobilised ligand; 1 µM): 95%
O=C(Nc1c[nH]nc1C(=O)NC1CCNCC1)c1cc(F)cc(F)c1  remaining binding (binding; competition with immobilised ligand; 1 µM): 90%
O=C(c1ccc(Nc2ncc(Cl)c(-c3ccc(Cl)s3)n2)cc1)N1CCC(N2CCCC2)CC1  remaining binding (binding; competition with immobilised ligand; 1 µM): 15%
COc1ccnn2ncc(-c3ccnc(N(C)C)n3)c12  remaining binding (binding; 1 µM): 100%
O=C(c1ccc(Nc2ncc(Cl)c(-c3cc4ccccc4s3)n2)cc1)N1CCC(N2CCCC2)CC1  remaining binding (binding; competition with immobilised ligand; 1 µM): 27%
CNC(=O)[C@@H]1CC[C@@H](n2c(-c3ccc4cnccc4c3)nc3ccc(C(=O)NCc4cccc(C(N)=O)c4)cc32)C1  remaining binding (binding; competition with immobilised ligand; 1 µM): 79%
FC(F)(F)Oc1cccc(-c2cnc3ccc(-c4ccncc4)nn23)c1  remaining binding (cell-free assay; competition with immobilised ligand; 5 µM): 72%
Cc1c(NC(=O)c2cc(C(N)=O)nc3cc(F)ccc23)c(C(F)(F)F)nn1Cc1ccc(C(C)(C)C)cc1  remaining binding (cell-free assay; competition with immobilised ligand; 1 µM): 100%
CN(CCCC(F)(F)F)c1nccc(-c2cnn3ncccc23)n1  remaining binding (binding; 1 µM): 100%
N#Cc1ccccc1CSc1nnc2c(n1)[nH]c1ccccc12  remaining binding (binding; competition with immobilised ligand; 10 µM): 87%
C[C@@H]1CN(c2ccc3ncc(-c4ccc5[nH]nc(C6CC6)c5c4)n3n2)C[C@H](C)O1  remaining binding (binding; competition with immobilised ligand; 0.5 µM): 100%
CC(=O)c1c(NS(C)(=O)=O)c2cc(-c3ccc(Cl)cc3)c(-c3ccc(Cl)cc3Cl)nc2n(C)c1=O  remaining binding (cell-free assay; competition with immobilised ligand; 1 µM): 100%
CN(c1nccc(-c2cnn3ncccc23)n1)C1CC1  remaining binding (binding; 1 µM): 100%
Cc1nccc(COC(=O)N2C[C@@H]3[C@@H](CNC(=O)c4ccc5[nH]nnc5c4)[C@@H]3C2)n1  remaining binding (cell-free assay; competition with immobilised ligand; 1 µM): 84%
N[C@@H]1CCN(c2nccc(-c3cnn4ncccc34)n2)C1  remaining binding (binding; 1 µM): 84%
COc1ncc2cc3ccccc3nc2c1C#N  remaining binding (cell-free assay; competition with immobilised ligand; 5 µM): 92%
O=C(NS(=O)(=O)c1ccc(NCC2CCOCC2)c([N+](=O)[O-])c1)c1ccc(N2CCN(Cc3ccc(C(F)(F)F)cc3-c3ccc(Cl)cc3)CC2)cc1Oc1cnc2[nH]ccc2c1  remaining binding (cell-free assay; competition with immobilised ligand; 1 µM): 100%
C[C@H]1CCN(c2nccc(-c3cnn4ncccc34)n2)C1  remaining binding (binding; 1 µM): 100%
O=C(NCCCN1CCOCC1)c1ccc(Nc2ncc(Cl)c(-c3ccc(Cl)s3)n2)cc1  remaining binding (binding; competition with immobilised ligand; 1 µM): 59%
CN(C)CC#Cc1ccc(OCCCc2sc(N3CCc4cccc(C(=O)Nc5nc6ccccc6s5)c4C3)nc2C(=O)O)c(F)c1  remaining binding (cell-free assay; competition with immobilised ligand; 1 µM): 100%
C=CC(=O)N1CCC(C(=O)NCC(=O)N2CCN(c3nc(-c4cnc(N)nc4C(F)F)nc(N4CCOCC4)n3)CC2)CC1  remaining binding (binding; competition with immobilised ligand; 1 µM): 59%
CC1CCCN1c1nccc(-c2cnn3ncccc23)n1 (stereo not drawn)  remaining binding (binding; 1 µM): 96%
